Reference: ChEMBL document CHEMBL5576140, “Computational Design of Pore-Forming Peptides with Potent Antimicrobial and Anticancer Activities” (J Med Chem, 2024)
The source made the active and inactive calls. The calls are words filed in the database; no cut-off is given here.

Experiments:
[1] = tested on: HCT-116; experiment: pH-dependent anticancer activity against human HCT-116 cells in RPMI medium at 10 uM incubated for 1 hr; format: functional, cell-based
Method in brief: (§1)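 Cells cultured in RPMI, DMEM or PBS, each adjusted to pH 8, 7 or 6, plus one unadjusted (~7.6). Peptide at 10 μM for only 1 h, to limit pH drift from CO₂-bicarbonate buffering. Cell viability read. Controls were melittin, ampicillin and PBS. Two independent repetitions; effects analysed by ANOVA.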

[2] = Toxicity in neutropenic CD-1 mouse deep thigh infection model infected with Acinetobacter baumannii ATCC 19606 assessed as body weight change at 0.16 mg/kg, ip measured after 4 days; format: organism-based; conditions: in vivo, 96 h, time 4 day
Method in brief: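 Neutropenic mice infected intramuscularly in the right thigh with 10⁶ cells per mL of A. baumannii ATCC 19606. […] Body weight monitored for toxicity. Euthanasia 4 days post-infection (day 8). n = 6 per group, from three inocula.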

[3] = tested on: A498; experiment: Anti-cancer activity against human A498 cells incubated for 72 hrs by Cell Titer Glo assay; format: functional, cell-based; conditions: A498, 72 h
[4] = Cytotoxicity against human granulocytes assessed as deleterious effect upto 50 uM by flow cytometry; format: toxicity, cell-based; conditions: granulocyte
Method in brief: (§2)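 Whole blood from a healthy donor treated with peptides up to 50 μM; effect on B and T lymphocytes, granulocytes and monocytes assessed.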

[5] = tested on: Acinetobacter baumannii; experiment: Induction of outer membrane permeabilization in Acinetobacter baumannii ATCC 19606 measured for 20 mins by NPN uptake assay; format: functional, organism-based
[6] = tested on: T47D; experiment: Anti-cancer activity against human T47D cells incubated for 72 hrs by Cell Titer Glo assay; format: functional, cell-based
[7] = tested on: MCF7; experiment: Induction of apoptosis in human MCF7 cells in DMEM medium at pH 6 assessed as increase in cleaved capase-3 level at 5 uM; format: functional, cell-based
Method in brief: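 MCF-7 cells treated with peptides at pH 6; apoptosis detected by immunoblotting for cleaved PARP and cleaved caspase-3.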

[8] = tested on: Klebsiella pneumoniae; experiment: Induction of outer membrane permeabilization in Klebsiella pneumoniae ATCC 13883 measured for 20 mins by NPN uptake assay; format: functional, organism-based
Method in brief: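 Outer-membrane permeabilization of Gram-negative bacteria read as rise in fluorescence of the lipophilic dye NPN, which enters only when outer-membrane integrity is compromised. Peptides applied at their MIC against the respective strain; polymyxin B and levofloxacin as reference antibiotics. Triplicates.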

[9] = tested on: SK-OV-3; experiment: Anti-cancer activity against human SK-OV-3 cells incubated for 72 hrs by Cell Titer Glo assay; format: functional, cell-based; conditions: SK-OV-3, 72 h
[10] = tested on: Acinetobacter baumannii; experiment: Depolarization of cytoplasmic membrane in Acinetobacter baumannii ATCC 19606 at MIC measured for 45 mins by DiSC3-(5) dye based assay; format: functional, organism-based
Method in brief: (§3)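 Bacteria loaded with membrane-potential dye DiSC3-(5), then treated with peptide at its MIC for the respective strain; depolarization read as rise in dye fluorescence; polymyxin B and levofloxacin as reference antibiotics.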

[11] = tested on: B cell; experiment: Cytotoxicity against human B-lymphocytes assessed as deleterious effect upto 50 uM by flow cytometry; format: toxicity, cell-based; method in brief: as §2
[12] = tested on: Mus musculus; experiment: Induction of wound healing activity in immunosuppressed Balb/c mouse excisional dorsal wound infection model infected with Acinetobacter baumannii NCTC 13301 assessed as area of serocellular crust at about 10 mg/kg treated for 7 days once daily measured after 20 days; format: functional; conditions: time 20 day
[13] = tested on: MCF7; experiment: pH-dependent anticancer activity against human MCF7 cells in DMEM medium at 10 uM incubated for 1 hr; format: functional, cell-based; method in brief: as §1
[14] = tested on: HL-60; experiment: pH-dependent anticancer activity against human HL-60 cells in PBS medium at 10 uM incubated for 1 hr; format: functional, cell-based; method in brief: as §1
[15] = tested on: NCI-H460; experiment: Anti-cancer activity against human NCI-H460 cells incubated for 72 hrs by Cell Titer Glo assay; format: functional, cell-based; conditions: NCI-H460, 72 h
[16] = Toxicity against reconstructed human skin model assessed as irritation at 50 uM incubated for 1 hr followed by compound washout measured after 42 hrs by MTT assay; format: tissue-based, Skin of body
Method in brief: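 Reconstructed human epidermis with stratum corneum, per OECD TG 439 skin irritation guideline. Tissues exposed 1 h to peptide at 50 μM, then 42 h post-treatment incubation. Viability read by MTT. Controls were SDS and melittin.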

[17] = tested on: Mus musculus; experiment: Induction of wound healing activity in immunosuppressed Balb/c mouse excisional dorsal wound infection model infected with Acinetobacter baumannii NCTC 13301 assessed as reduction in wound expansion at about 10 mg/kg treated for 7 days once daily; format: functional, organism-based; conditions: time 7.0 day
[18] = tested on: HCT-116; experiment: pH-dependent anticancer activity against human HCT-116 cells in DMEM medium at 10 uM incubated for 1 hr; format: functional, cell-based; method in brief: as §1
[19] = tested on: A549; experiment: Anti-cancer activity against human A549 cells incubated for 72 hrs by Cell Titer Glo assay; format: functional, cell-based; conditions: A549, 72 h
[20] = tested on: HCT-116; experiment: pH-dependent anticancer activity against human HCT-116 cells in PBS medium at 10 uM incubated for 1 hr; format: functional, cell-based; method in brief: as §1
[21] = tested on: Enterococcus faecium; experiment: Depolarization of cytoplasmic membrane in Enterococcus faecium ATCC 700221 at MIC measured for 45 mins by DiSC3-(5) dye based assay; format: functional, organism-based; method in brief: as §3
[22] = tested on: MDA-MB-435; experiment: Anti-cancer activity against human MDA-MB-435 cells incubated for 72 hrs by Cell Titer Glo assay; format: functional, cell-based; conditions: MDA-MB-435, 72 h
[23] = tested on: HL-60; experiment: pH-dependent anticancer activity against human HL-60 cells in DMEM medium at 10 uM incubated for 1 hr; format: functional, cell-based; method in brief: as §1
[24] = Toxicity in immunosuppressed Balb/c mouse excisional dorsal wound infection model infected with Acinetobacter baumannii NCTC 13301 assessed as decrease in animal survival at about 10 mg/kg treated for 7 days once daily measured after 45 days; format: organism-based; conditions: in vivo, 1080 h, time 45 day
[25] = tested on: HCT-116; experiment: Anti-cancer activity against human HCT-116 cells incubated for 72 hrs by Cell Titer Glo assay; format: functional, cell-based; conditions: HCT-116, 72 h
[26] = tested on: MCF7; experiment: Anti-cancer activity against human MCF7 cells incubated for 72 hrs by Cell Titer Glo assay; format: functional, cell-based; conditions: MCF7, 72 h
[27] = tested on: MDA-MB-231; experiment: Anti-cancer activity against human MDA-MB-231 cells incubated for 72 hrs by Cell Titer Glo assay; format: functional, cell-based; conditions: MDA-MB-231, 72 h
[28] = tested on: CAKI-1; experiment: Anti-cancer activity against human CAKI-1 cells incubated for 72 hrs by Cell Titer Glo assay; format: functional, cell-based; conditions: CAKI-1, 72 h
[29] = tested on: Monocyte; experiment: Cytotoxicity against human monocytes assessed as deleterious effect upto 50 uM by flow cytometry; format: toxicity, cell-based; method in brief: as §2
[30] = tested on: Staphylococcus aureus; experiment: Antimicrobial activity against Staphylococcus aureus NE163 harboring single transposon insertion mutation in aureolysin at 30 uM incubated for 18 hrs relative to control; format: functional
Method in brief: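 CA-MRSA USA300 LAC derivative JE2 and single transposon insertion mutants derived from JE2, each lacking an extracellular protease gene, were exposed to peptides up to 30 μM. The read-out was percent growth inhibition. Peptides were dissolved in PBS, and tests were run in triplicate.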

[31] = tested on: Pseudomonas aeruginosa; experiment: Depolarization of cytoplasmic membrane in Pseudomonas aeruginosa PAO1 at MIC measured for 45 mins by DiSC3-(5) dye based assay; format: functional, organism-based; method in brief: as §3
[32] = tested on: RPMI-8226; experiment: Anti-cancer activity against human RPMI-8226 cells incubated for 72 hrs by Cell Titer Glo assay; format: functional, cell-based; conditions: RPMI-8226, 72 h
[33] = Hemolytic activity against human RBC incubated for 1 hr by microplate reader analysis; format: toxicity, cell-based, Erythrocyte; conditions: red blood cells (erythrocytes)
Method in brief: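 Human red blood cells exposed to peptides up to 50 μM; hemolysis measured, IC50 derived where reached.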

Question: With H-KKKKLKKILKKLFQFINQLDNQLQDIKQNK-NH2 as the substance, how does the Activity [1] read?
Answer: Its Activity is “Active”.

Question: What about the Activity [2] of the same substance?
Answer: Its Activity is “Non-Toxic”.

Question: And the IC50 [3]?
Answer: The IC50 was 1000 nM.

Question: And the Activity [4]?
Answer: The Activity was “Non-Toxic”.

Question: And the Activity [5]?
Answer: Its Activity is “inactive”.

Question: What about the IC50 [6] of the same substance?
Answer: Its IC50 is 1000 nM.

Question: And the Activity [7]?
Answer: The Activity was “Active”.

Question: And the Activity [8]?
Answer: The Activity was “Active”.

Question: What about the IC50 [9] of the same substance?
Answer: The IC50 was 1000 nM.

Question: And the Activity [10]?
Answer: The Activity was “Active”.

Question: What about the Activity [11] of the same substance?
Answer: The Activity was “Non-Toxic”.

Question: What about the Activity [12] of the same substance?
Answer: The Activity was under 10 mm2.

Question: What about the Activity [13] of the same substance?
Answer: The Activity was “Active”.

Question: And the Activity [14]?
Answer: The Activity was “Active”.

Question: And the IC50 [15]?
Answer: The IC50 was 1000 nM.

Question: What about the Activity [16] of the same substance?
Answer: The Activity was “Non-Toxic”.

Question: What about the Activity [17] of the same substance?
Answer: Its Activity is “Active”.

Question: And the Activity [18]?
Answer: The Activity was “Active”.

Question: What about the IC50 [19] of the same substance?
Answer: Its IC50 is 1000 nM.

Question: What about the Activity [20] of the same substance?
Answer: The Activity was “Active”.

Question: What about the Activity [21] of the same substance?
Answer: Its Activity is “Active”.

Question: What about the IC50 [22] of the same substance?
Answer: The IC50 was 1000 nM.

Question: What about the Activity [23] of the same substance?
Answer: The Activity was “Active”.

Question: What about the Activity [24] of the same substance?
Answer: Its Activity is “Toxic”.

Question: And the IC50 [25]?
Answer: The IC50 was 1000 nM.

Question: And the IC50 [26]?
Answer: The IC50 was 1000 nM.

Question: What about the IC50 [27] of the same substance?
Answer: Its IC50 is 1000 nM.

Question: And the IC50 [28]?
Answer: The IC50 was 1000 nM.

Question: What about the Activity [29] of the same substance?
Answer: The Activity was “Non-Toxic”.

Question: What about the inhibition at 30 µM [30] of the same substance?
Answer: The inhibition at 30 µM was under 45%.

Question: What about the Activity [31] of the same substance?
Answer: The Activity was “Active”.

Question: What about the IC50 [32] of the same substance?
Answer: The IC50 was 1000 nM.

Question: What about the IC50 at 1 h [33] of the same substance?
Answer: The IC50 at 1 h was over 50000 nM.
